High-throughput results from PubChem BioAssay.
L major viab = Leishmania major promastigote growth inhibition, primary screen. Leishmania major promastigotes, resazurin fluorescence viability. inhibition, % at 10 µM. 200,000 compounds, 9% hits. AID 1063, 2008; in the data active means inhibition above about 50%;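 further: promastigotes grown with compound for 44 hours at 28 °C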
Dynein transport = inhibitors of GR-EGFP nuclear translocation, primary screen, dynein cargo transport inhibitor project, imaging, high-content, 3617.4 mouse cells. 220,000 compounds, 0.47% hits. z-score, hits read low. test concentration mostly 20 µM; stimulated with dexamethasone, 1 µM; active compounds read low;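 active means plate z-score of nuclear minus cytoplasmic receptor signal below a set negative limit, without overly bright fluorescence or cell loss, cut at about -3.5 in these data, passing the limit was not always enough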;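 further: z-score of nuclear minus cytoplasmic ring GR-EGFP intensity difference per well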
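Buffer or medium: tet-free, stripped-serum medium; reagent: dexamethasone at 1.0 µM final, 30 min; incubation: 48 h induction, 1 h compound, 30 min dex at 37 °C; measured by: formaldehyde fixation, Hoechst nuclear stain, 10x automated fluorescence imaging; read-out: nuclear-to-cytoplasmic GR-EGFP distribution per well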
XBP1 UPR activ = activators of adaptive XBP1 UPR arm, primary screen, cell-based, CHO-XBP1 luciferase reporter, luminescence, uHTS. activation, % at 20 µM. 330,000 compounds, 0.33% hits. IRE1-XBP1 UPR activation; percent of tunicamycin response, DMSO as zero;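 active means versus positive control, 20 µM dose yields 30% or more activation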
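Material – CHO cell line with stable XBP1 luciferase reporter · Buffer or medium – F12 plus 10% FBS · Compound – single point, 20 µM final compound, 1% DMSO · Schedule – 16-18 h cell attachment at 37 °C, then 6 h compound exposure · Signal – Steady-Glo luminescence read · Benchmarks – high control tunicamycin 10 µg/mL final, low control DMSO vehicle only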
CHOP inhibitor = inhibitors of CHOP promoter induction, primary screen, cell-based, unfolded protein response, luciferase reporter; inhibition, % at 10 µM; AID 2732, 2010; CHO-K1 CHOP-promoter luciferase, tunicamycin-induced, 15-18 h; 220,000 compounds, 3.8% hits;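 active means compounds that reduced the stress-induced luciferase reporter signal by more than about 70% of percent inhibition, limit read from the data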
T cruzi inh = inhibitors of intracellular T. cruzi growth, primary screen, luminescence, NIH3T3 host cells; T. cruzi beta-gal in NIH3T3, 90 h; inhibition, % (concentration not given with the values); 300,000 compounds, 1.4% hits; AID 1885, 2009;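 active means mean inhibition across valid replicates above about 55%, limit read from the data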;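 further: signal also drops with host cell toxicity which is not excluded here; higher percent means less beta-gal luminescence so fewer parasites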
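Assay system: NIH/3T3 fibroblasts plus reporter T. cruzi. Amount: NIH/3T3 cells, 5,000 per well. Buffer or medium: DMEM, 2% fetal bovine serum. Doses: compound pinned at 50 nL/well, DMSO. Schedule: ≥90 h infection period, 3 h prior cell attachment. Signal: luminescent β-galactosidase signal after 60 min lysis. Read-out: parasite load inhibition, %.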
CHOP UPR activ = activators of apoptotic CHOP UPR arm, primary screen, cell-based, CHO-CHOP luciferase reporter, luminescence, uHTS; UPR activation; percent of tunicamycin response over DMSO baseline; activation, % at 10 µM; 330,000 compounds, 0.34% hits; AID 449763, 2010;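 active means at 10 µM dose, activation of 40% or more, normalized to positive control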
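Test system: CHO-CHOP cells, stable luciferase reporter of PERK-eIF2a-CHOP signalling | Quantity: 500 CHO-CHOP cells per well | Buffer or medium: F12 plus 10% serum | Compound dosing: 10 µM single point, 0.5% DMSO | Schedule: 6 h compound treatment, 37 °C | Signal: Luciferase luminescence | Control set: Tunicamycin high control, DMSO low control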
CHOP confirm = retest of CHOP induction inhibitors, confirmation, cell-based; shares compounds with CHOP inhibitor; CHO-CHOP promoter luciferase reporter, tunicamycin-induced, luminescence; inhibition, % at 10 µM; 2,100 compounds, 45% hits;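 active means mean of three repeat readings of reporter signal inhibition above a set limit, cut at about 70% in these data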
Numbers stand for hits; . = inactive; / = not tested or not shown. The sample as a whole holds a higher share of hits than the screen did.

SMILES | L major viab | Dynein transport | XBP1 UPR activ | CHOP inhibitor | T cruzi inh | CHOP UPR activ | CHOP confirm
Fc1cc2[nH]c(=S)[nH]c2c(Br)c1N1CCSCC1 | / | / | . | / | . | . | /
CCCN1CCN(C(=S)Nc2ccc([N+](=O)[O-])cc2)CC1 | . | . | . | . | . | . | /
Cc1ccc(NC(=O)CSC2=C(C#N)C(c3ccco3)C3=C(CC(C)(C)CC3=O)N2)cc1 (stereo unspecified) | . | . | . | 100 | . | . | .
Cc1cc(Nc2ccc(C)c(C)c2)c2ccccc2n1 | / | / | . | / | . | . | /
COC(=O)Cc1[nH]n(-c2ccccc2)c(=O)c1C(C)=Nc1ccccc1 | . | . | . | . | . | . | /
CC(C)(C)OC(=O)C(Cc1ccc(OC(C)(C)C)cc1)NC(=O)CNC(=O)CNC(=O)OCc1ccccc1 (stereo unspecified) | . | . | . | . | . | . | /
OC(CSc1c(Cl)cccc1Cl)CN1CCN(c2ccccc2F)CC1 (stereo unspecified) | . | . | . | 97.2 | . | . | .
CCOc1cc(C(=O)CSc2nnc(CNc3ccc(Cl)cc3)o2)ccc1NC(=O)CC | . | . | . | 105 | . | . | 112
COc1ccc(CCN2C(=O)CSC2c2ccc(F)cc2)cc1 (stereo unspecified) | / | / | . | / | . | . | /
Cc1ccc2cc3cc(C(=O)NCCCN4CCCC4=O)oc3nc2c1 | / | / | . | / | . | . | /
O=C1c2sc3nc4ccccc4n3c2C(=O)N1c1ccccc1Cl | . | . | . | 106 | . | . | .
O=C(NNc1nc2ccccc2s1)Nc1ccc(Cl)c(Cl)c1 | / | . | . | 106 | . | . | .
CCOc1ccc(NC(=O)C2C3CC/C=C\CCC32)cc1 (stereo unspecified) | / | . | . | . | . | . | /
O=C(N/N=C/c1cccc(Cl)c1)c1c(O)c2c([nH]c1=O)CCCC2 | / | . | . | 98 | . | . | .
Nc1cc(Cl)ccc1Oc1ccc(Cl)cc1 | . | . | . | 96 | . | . | 134
Nc1c(N(C(=O)Nc2ccc(Cl)c(Cl)c2)C2CCCC2)c(=O)[nH]c(=O)n1Cc1ccccc1 | . | . | . | 103 | . | . | 115
COC(=O)c1ccccc1NC(=O)c1ccc2c(c1)OCCCO2 | / | / | . | / | . | . | /
COCC(C)n1c(SCC(=O)N2CCCCC2)nc2ccccc2c1=O (stereo unspecified) | . | . | . | . | . | . | /
Cc1nn2c(N)c(C#N)cnc2c1-c1ccc(Cl)cc1 | . | . | . | 98 | . | . | .
Cc1cccc(-n2c3nc(=O)[nH]c(=O)c-3cc3c(C)nn(-c4ccccc4)c32)c1C | . | . | . | . | . | . | /
Cc1ccc(C)c(S(=O)(=O)ON2C(=O)c3ccccc3C2=O)c1 | . | -3.6 | . | 106 | . | . | 106
Cc1cc(-c2nnc(SCC(=O)Nc3nc(-c4ccccc4)cs3)o2)no1 | / | . | . | . | . | . | /
CCCc1cc(-c2[nH]ncc2-c2ccc3c(c2)OCCCO3)c(O)cc1O | . | . | . | 101 | . | . | .
O=[N+]([O-])c1ccc(/C=N/N=C/c2ccc([N+](=O)[O-])o2)o1 | 100 | -3.6 | / | 108 | / | / | 134
CCCOC(=O)c1ccc(Oc2c(-c3ccc(O)cc3O)n[nH]c2C)cc1 | . | . | . | 105 | . | . | .
SMILES | L major viab | Dynein transport | XBP1 UPR activ | CHOP inhibitor | T cruzi inh | CHOP UPR activ | CHOP confirm
CC(=O)c1cc2c(cc1NC(=O)CN1CCN(c3ccc(F)cc3)CC1)OCO2 | . | . | . | 97 | . | . | .
CCn1c(COc2ccccc2)nnc1SCC(=O)Nc1ccc(N2CCOCC2)cc1 | / | / | . | / | . | . | /
COc1cccc(/C=N/NC(=O)Cn2cnc3c2c(=O)n(C)c(=O)n3C)c1OC | / | . | . | . | . | . | /
Cc1ccc(Cn2nc(C)c(NC(=O)c3cc(-c4ccc5c(c4)OCO5)on3)c2C)cc1 | . | . | . | 106 | . | . | .
O=C(CSc1nnnn1-c1ccc(Cl)cc1)NC(=O)Nc1ccc2c(c1)OCCO2 | . | . | . | 100 | . | . | .
NC1=NC[C@H](Cc2ccc(O)cc2)N1CCc1cc(C(F)(F)F)cc(C(F)(F)F)c1 | / | . | . | . | . | . | /
Cc1ccc2nc(-c3cc(-c4ccccc4)no3)cn2c1 | / | . | . | 105 | / | . | 74
COc1ccc(N(CC(=O)Nc2ccccc2OC)S(=O)(=O)c2ccc(NC(C)=O)cc2)cc1 | / | / | . | / | . | . | /
Cc1nc(N=C(N)N)nc2ccccc12 | . | . | . | . | . | . | /
O=C(N/N=C/c1ccccc1Cl)c1n[nH]c2c1CCCC2 | 89 | . | . | 107 | . | . | 83
CCC1Oc2ccccc2N(CC(=O)NC2CCCCC2C)C1=O (stereo unspecified) | / | / | . | / | . | . | /
COCCNC(=O)C(c1ccc(C)cc1)N(C(=O)CCC(=O)Nc1ccccn1)C1CCCCC1 (stereo unspecified) | / | / | . | / | . | . | /
N#Cc1ccc(S(=O)(=O)N2CCN(CC(=O)NCC3(N4CCOCC4)CCCCC3)CC2)cc1 | / | / | . | / | / | . | /
CCN(CC(=O)Nc1ccccc1OC)C(=O)c1ccc(NS(=O)(=O)c2ccc(C(C)=O)cc2)cc1 | / | / | . | / | . | . | /
CCOC(=O)c1oc2ccc(S(=O)(=O)n3nc(-c4ccc(C)cc4)cc3N)cc2c1C | 91 | . | . | 97 | . | . | .
Cc1ccccc1N1C(=O)c2sc3nc4c(c(=O)n3c2C1=O)CCC4 | . | . | . | 106 | . | . | .
COc1cccc(C(=O)n2c(SC)nc3cc4c(cc32)OCCO4)c1 | . | . | . | . | . | . | /
Cc1cccc(C)c1N/C=C/c1onc(C)c1[N+](=O)[O-] | . | . | . | . | . | . | /
Nc1c(Cl)ncnc1N/N=C/c1cccc(O)c1 | / | . | . | . | . | . | /
FC(F)(F)c1nnc2ccc(NCc3ccccc3)nn12 | . | . | . | . | . | . | /
Cc1cc(OC(=O)c2cc(F)c(F)cc2Cl)nc(C)n1 | . | . | . | . | . | . | /
Cn1c2ccccc2c(=O)c2ccc(NCCc3cccs3)cc21 | / | / | . | / | / | . | /
COc1ccc(/C(=N/O)C(C)(C)NO)cc1 | . | . | . | 99.5 | . | . | .
CC(=O)Nc1ccc(-c2cc(-c3ccccc3)nc(-c3ccccc3)n2)cc1 | . | . | . | . | . | . | /
Cc1cc(C)c2nc(-c3ccccn3)cc(C(=O)Nc3cc(C)on3)c2c1 | . | . | . | 101 | . | . | 99
COc1ccc(C(=O)CC2(C(=O)O)CCCCC2)cc1 | / | / | . | / | . | . | /
